According to ChEMBL document CHEMBL1156623, “Novel 1,4-benzothiazine derivatives as large conductance Ca2+-activated potassium channel openers” (J Med Chem, 2008):
Calls of active or inactive are those of the source. The calls are words filed in the database; no cut-off is given here.

Key:
[1] = target: Calcium-activated potassium channel subunit alpha-1 (Rattus norvegicus, UniProt Q62976); experiment: (§1) Activation of large-conductance calcium-activated potassium channel-mediated vasorelaxation in endothelium-denuded normotensive Wistar rat thoracic aorta assessed as potassium chloride-induced contractile tension
In short: (§2)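 Male Wistar rats (250-350 g); thoracic aortic rings, endothelium removed (confirmed by ACh 10 µM lack of relaxation), in Tyrode at 37 °C gassed 95% O2/5% CO2, isometric tension, 60 min equilibration. After stable KCl 20 mM contraction, 3-fold increasing cumulative concentrations added, up to 10 µM. Efficacy as % of KCl tone; pIC50 from half-reduction; mean ± SE of 5-10 experiments.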

[2] = target: Calcium-activated potassium channel subunit alpha-1 (Rattus norvegicus) (UniProt Q62976); experiment: as §1; set-up: scale not given: the % may be the effect or the level left; in short: as §2
[3] = target: Calcium-activated potassium channel subunit alpha-1 (Rattus norvegicus) (UniProt Q62976); experiment: Activation of large-conductance calcium-activated potassium channel-mediated vasorelaxation in endothelium-denuded normotensive Wistar rat thoracic aorta assessed as potassium chloride-induced contractile tension relative to NS-1619; assay type: tissue-based
[4] = target: Calcium-activated potassium channel subunit alpha-1 (Rattus norvegicus) (UniProt Q62976); experiment: Activation of large-conductance calcium-activated potassium channel-mediated vasorelaxation in endothelium-denuded normotensive Wistar rat thoracic aorta assessed as potassium chloride-induced contraction in presence of tetraethylammonium chloride; assay type: tissue-based
In short: (§3)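 Male Wistar rats (250-350 g); endothelium-denuded thoracic aortic rings in Tyrode at 37 °C, gassed 95% O2/5% CO2, isometric tension. Denudation checked with ACh 10 µM on KCl 20 mM contraction. After KCl 20 mM contraction, IbTX 100 nM or TEA 10 mM added, then cumulative 3-fold increasing compound concentrations, max 10 µM; DMSO stock diluted in water. Efficacy as % of KCl tone; pIC50; mean ± SE, 5-10 experiments.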

[5] = target: Calcium-activated potassium channel subunit alpha-1 (Rattus norvegicus) (UniProt Q62976); experiment: Activation of large-conductance calcium-activated potassium channel-mediated vasorelaxation in endothelium-denuded normotensive Wistar rat thoracic aorta assessed as potassium chloride-induced contraction in presence of iberiotoxin; in short: as §3

Sequence of Calcium-activated potassium channel subunit alpha-1 (Rattus norvegicus) (Q62976 whole entry): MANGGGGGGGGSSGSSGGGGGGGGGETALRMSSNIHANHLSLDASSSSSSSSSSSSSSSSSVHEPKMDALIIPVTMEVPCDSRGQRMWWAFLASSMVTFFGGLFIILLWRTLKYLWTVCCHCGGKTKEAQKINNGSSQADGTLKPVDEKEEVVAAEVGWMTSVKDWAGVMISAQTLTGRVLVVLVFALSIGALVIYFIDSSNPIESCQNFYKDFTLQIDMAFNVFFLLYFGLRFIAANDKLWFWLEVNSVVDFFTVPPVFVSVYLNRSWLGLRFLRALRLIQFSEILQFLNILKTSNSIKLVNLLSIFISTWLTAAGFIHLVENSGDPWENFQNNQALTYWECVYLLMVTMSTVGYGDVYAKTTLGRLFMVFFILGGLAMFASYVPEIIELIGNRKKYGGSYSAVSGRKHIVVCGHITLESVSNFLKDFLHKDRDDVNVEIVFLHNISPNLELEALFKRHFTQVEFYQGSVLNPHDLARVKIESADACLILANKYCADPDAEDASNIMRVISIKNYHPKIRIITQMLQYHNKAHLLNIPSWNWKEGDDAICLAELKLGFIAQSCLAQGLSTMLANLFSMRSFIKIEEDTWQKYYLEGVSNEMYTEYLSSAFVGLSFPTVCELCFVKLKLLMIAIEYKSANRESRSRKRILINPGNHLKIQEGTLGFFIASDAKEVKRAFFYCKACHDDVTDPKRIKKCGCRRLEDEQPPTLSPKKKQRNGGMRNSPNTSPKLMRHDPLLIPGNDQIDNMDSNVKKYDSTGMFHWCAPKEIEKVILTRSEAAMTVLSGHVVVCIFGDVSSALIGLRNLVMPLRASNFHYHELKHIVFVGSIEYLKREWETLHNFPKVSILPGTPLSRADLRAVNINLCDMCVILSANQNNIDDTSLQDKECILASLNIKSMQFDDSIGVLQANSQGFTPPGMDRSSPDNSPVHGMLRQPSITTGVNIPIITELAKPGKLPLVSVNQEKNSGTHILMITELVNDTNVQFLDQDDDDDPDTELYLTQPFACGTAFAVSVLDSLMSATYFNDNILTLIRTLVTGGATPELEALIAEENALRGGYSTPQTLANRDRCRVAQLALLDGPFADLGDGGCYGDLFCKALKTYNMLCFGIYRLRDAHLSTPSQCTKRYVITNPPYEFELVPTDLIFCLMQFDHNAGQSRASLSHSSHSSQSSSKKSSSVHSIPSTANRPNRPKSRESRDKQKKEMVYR
Sequence of Calcium-activated potassium channel subunit alpha-1 (Q62976 whole entry): as above

In the case of `O=c1[nH]c2cc(C(F)(F)F)ccc2n1-c1cc(C(F)(F)F)ccc1O`, the IC50 [1] is reported as 5.01 µM.

`O=C1Nc2ccccc2SC1c1ccccc1` (centres undefined) showed an Activity [2] of under 50% and an Emax [3] of 42%.

For `COc1ccc(Br)cc1C1Sc2ccc(C(F)(F)F)cc2NC1=O` (centres undefined), the Activity [4] was “inactive”, the IC50 [1] was 0.0398 µM and the Emax [3] was 77%. The Activity [5] was “inactive”.

With `COc1ccc(Br)cc1C1Sc2ccc(C(F)(F)F)cc2NC1=S` (centres undefined) the Activity [2] was under 50% and the Emax [3] was 26%.

`O=C1Nc2cc(C(F)(F)F)ccc2SC1c1cc(Br)ccc1O` (centres undefined) showed an Activity [2] of under 50% and an Emax [3] of 44%.

For `O=C1Nc2cc(C(F)(F)F)ccc2SC1c1ccccc1` (centres undefined), the Activity [2] was under 50% and the Emax [3] was 39%.

Molecule `COc1ccccc1C1CNc2cc(C(F)(F)F)ccc2S1` (centres undefined) has an IC50 [1] of 22.4 µM and an Emax [3] of 100%.

With `COc1ccc(Br)cc1C1Sc2ccc(C(F)(F)F)cc2N(C)C1=O` (centres undefined) the Activity [4] was “inactive”, the IC50 [1] was 0.617 µM and the Emax [3] was 67%.

With `COc1ccc(Br)cc1C1Sc2ccccc2NC1=O` (centres undefined) the IC50 [1] was 15.8 µM and the Emax [3] was 100%.

`O=C1Nc2cc(C(F)(F)F)ccc2SC1c1cc(Cl)ccc1O` (centres undefined) showed an Activity [2] of under 50%.

`COc1ccc(Br)cc1C1CNc2cc(C(F)(F)F)ccc2S1` (centres undefined) showed an Activity [2] of under 50% and an Emax [3] of under 25%.

For `COc1ccc(Br)cc1C1C(=O)Nc2cc(C(F)(F)F)ccc2[S+]1[O-]` (centres undefined), the Activity [2] was under 50% and the Emax [3] was 34%.

In the case of `COc1c(Br)cc(Br)cc1C1Sc2ccc(C(F)(F)F)cc2NC1=O` (centres undefined), the IC50 [1] is reported as 50.1 µM and the Emax [3] is reported as 75%.

For `COc1ccc(Br)cc1[C@@H](O)[C@H]1Sc2ccc(C(F)(F)F)cc2NC1=O` (relative stereo), the IC50 [1] was 6.31 µM and the Emax [3] was 70%.
